# ABCB1 block = inhibitors of human ABCB1 transporter, ABCG2 counter-screen; P08183; CCRF-Adr cells, JC-1 efflux, flow cytometry; inhibition, % at 6.6 µM; 190,000 tested, 0.067% active; in the data active = inhibition above about 40%;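 note: 0% = vehicle and 100% = reference inhibitor; higher value means more JC-1 retained so stronger ABCB1 efflux block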
# ABCG2 block = human ABCG2 inhibition, ABCB1 as counter-screen. IgMXP3 cells, JC-1 efflux, flow cytometry. inhibition, % at 6.6 µM. 190,000 tested, 0.1% active. Q9UNQ0;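 active = inhibition above 80%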;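 note: 0% = DMSO and 100% = nicardipine control wells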
# Target sequence (Q9UNQ0 whole entry, looked up): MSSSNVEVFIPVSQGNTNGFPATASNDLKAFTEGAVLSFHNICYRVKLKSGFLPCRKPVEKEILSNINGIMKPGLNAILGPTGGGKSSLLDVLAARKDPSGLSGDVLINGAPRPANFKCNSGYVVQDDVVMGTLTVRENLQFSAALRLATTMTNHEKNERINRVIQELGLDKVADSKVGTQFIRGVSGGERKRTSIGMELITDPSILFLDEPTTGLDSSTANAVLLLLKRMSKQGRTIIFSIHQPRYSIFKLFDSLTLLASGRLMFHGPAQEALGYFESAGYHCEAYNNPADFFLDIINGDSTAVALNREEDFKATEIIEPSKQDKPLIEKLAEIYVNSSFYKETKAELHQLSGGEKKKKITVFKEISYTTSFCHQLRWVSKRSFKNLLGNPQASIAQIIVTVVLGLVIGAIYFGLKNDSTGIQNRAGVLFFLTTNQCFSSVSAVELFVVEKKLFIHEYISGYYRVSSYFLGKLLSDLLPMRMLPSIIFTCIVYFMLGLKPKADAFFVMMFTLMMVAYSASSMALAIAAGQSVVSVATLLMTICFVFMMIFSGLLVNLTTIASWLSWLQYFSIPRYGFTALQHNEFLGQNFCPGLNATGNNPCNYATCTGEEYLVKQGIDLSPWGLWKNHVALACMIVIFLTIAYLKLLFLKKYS
#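 Read-out basis: Efflux inhibition in percent versus controls | Test system: ABCG2 IgMXP3 and barcoded ABCB1 CCRF-Adr cell mix | Quantity: 3 million cells/mL in well | Schedule: 10 min at 25 °C | Control set: Nicardipine as high control, DMSO as low control | Reagent: JC-1 as fluorescent efflux pump substrate | Signal: Flow cytometry of retained JC-1 fluorescence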
# MEKK3 PB1 HTS = MEKK3-MEK5 PB1 interaction, increase or decrease; bead-based flow cytometry, Alexa488-MEK5 binding to MEKK3; actives lie on both sides; 0 = blocked by unlabeled MEK5, 100 = vehicle; AID 1529; binding response (% of control), % at 10 µM; Q99759; 290,000 tested, 1.4% active;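 active = binding response more than 3 SD above or below the average of its plate-row segment, actives on both sides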;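 note: Alexa488 bead fluorescence after subtracting the streptavidin-only scavenger bead signal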
# MEKK2wt PB1 HTS = raises or lowers MEK5 binding to wildtype human MEKK2 PB1 domain | Q9Y2U5 | bead flow cytometry, Alexa488-MEK5 binding to MEKK2 WT; actives lie on both sides | binding response (% of control), % at 10 µM | 290,000 tested, 1.1% active | AID 1531; in the data active = binding response below about 67% or above about 130%
# MEKK2mut PB1 HTS = signal of MEK5 binding to mutant human MEKK2 PB1 domain; 290,000 tested, 0.35% active; bead flow cytometry, Alexa488-MEK5 binding to MEKK2 mutant; AID 1530; percent response, % at 10 µM; in the data active = percent response above about 24%, passing the limit was not always enough
# MEKK2wt confirm = raises or lowers MEK5 binding to wildtype human MEKK2, retest. shares compounds with MEKK3 PB1 HTS. bead flow cytometry, Alexa488-MEK5 binding to MEKK2 WT; actives lie on both sides. binding response (% of control), % at 10 µM. 5,900 tested, 2.4% active. AID 1892; in the data active = binding response below about 16% or above about 210%; inactive = in between
# MEKK2mut-MEK5 = signal of MEK5 binding to mutant human MEKK2, retest. shares compounds with MEKK3 PB1 HTS. bead flow cytometry, Alexa488-MEK5 binding to MEKK2 mutant. percent response, % at 10 µM. 5,900 tested, 2% active. AID 1893; in the data active = percent response mostly above about 71%, no sharp cut-off; inactive = mostly below about 38%;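 note: higher means compound restores mutant binding toward wildtype level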
# MEKK3 confirm = MEKK3-MEK5 PB1 inhibition, single concentration confirmation | binding response (% of control), % at 10 µM | bead flow cytometry, Alexa488-MEK5 binding to MEKK3; hits give low values | shares compounds with MEKK3 PB1 HTS | 5,900 tested, 1.8% active;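 active = binding response below 72% of control, or above a set upper limit, though filed actives all read lower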;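 note: 100% = DMSO only wells and 0% = binding blocked by excess unlabeled MEK5; lower values mean stronger disruption of MEK5 binding to MEKK3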
# Starred values were filed as active, the others as inactive; . = no result given; [ ] = another dose, or the depositor's remark. An excerpt weighted towards active compounds, which were near 2.3% of everything screened.
SMILES,ABCB1 block,ABCG2 block,MEKK3 PB1 HTS,MEKK2wt PB1 HTS,MEKK2mut PB1 HTS,MEKK2wt confirm,MEKK2mut-MEK5,MEKK3 confirm
O=C(Nc1ccc(-n2cc(Br)cn2)cc1)c1ccncc1,.,.,105.0,105.0,2.0,.,.,.
CCOC(=O)c1c(C)n(-c2ccc(C)cc2)c2ccc(OCC(O)CNCC3CCCO3)cc12 (configuration not stated),20.3,1.9,53.0,124.0,-7.0,.,.,.
C#CCOCCOCCOCCNc1nc(N2CCN(C(=O)[C@H]([C@@H](C)CC)n3cc([C@@H](N)Cc4ccc(O)cc4)nn3)CC2)nc(N2CCN(C(=O)[C@H](CCCCN)n3cc([C@@H](N)CC(C)C)nn3)CC2)n1,0.1,-0.4,113.0,221.0*,79.0*,183.0,110.0*,108.0
CCOC(=O)Cc1nc2ccccc2[nH]1,-0.6,-3.9,109.0,106.0,6.0,.,.,.
COc1cccc(OCc2cc(C(=O)N3CCN(c4ccccc4OC)CC3)no2)c1,.,.,98.0,99.0,2.0,.,.,.
COc1ccc(C2=NN(CC(=O)NCc3ccco3)C(=O)CC2)cc1,0.7,2.8,130.0*,108.0,0.0,105.0,3.0,102.0
COc1ccc(/C=N/Nc2cc(C)nc3ccc(OC)cc23)c(OC)c1,.,.,114.0,389.0*,180.0*,282.0*,141.0*,118.0
CN(Cc1ccccc1)C(=O)C1CCC(CNS(=O)(=O)c2cccc3cccnc23)CC1 (configuration not stated),.,.,131.0*,119.0,26.0,106.0,2.0,99.0
COc1ccc(C(=O)NCCC2=CCCCC2)cc1,0.5,3.3,131.0*,107.0,1.0,100.0,-9.0,97.0
CCN1CCc2nc(NC(=O)Cc3ccc4c(c3)OCCO4)sc2C1,0.2,0.4,98.0,140.0*,9.0,163.0,46.0,111.0
CC(C)CCC(CCNCc1ccccn1)c1ccc(Cl)cc1 (configuration not stated),.,.,103.0,131.0,10.0,.,.,.
COc1ccc(N(CC(=O)NC2CC3CCC2C3)S(=O)(=O)c2ccccc2)cc1Cl (configuration not stated),.,.,103.0,100.0,-1.0,.,.,.
CCN(CC)CCCNC(=O)c1cc(-c2ccccc2)c(N2CCCCC2)s1,.,.,105.0,161.0*,26.0*,162.0,41.0,107.0
Cc1nc(C)c(C(=O)Nc2cccc(F)c2)s1,.,.,109.0,112.0,7.0,.,.,.
CCCCNC(=S)NNC(=O)c1ccncc1,-0.1,2.6,35.0*[inhibitor],50.0,-16.0,102.0,-2.0,104.0
CC(C)(C)C(=O)c1sc2nc(-c3cccs3)cc(C(F)(F)F)c2c1N,32.9,20.5,94.0,53.0*[inhibitor],-9.0,102.0,6.0,103.0
O=C(NCC1CCCO1)C1CCC(=O)N1Cc1ccc(F)cc1 (configuration not stated),0.7,1.8,-1.0*[inhibitor],-4.0*[inhibitor],-26.0,101.0,-2.0,101.0
CC1(C(=O)NCc2ccccn2)C=CCN1C(=O)c1ccccc1 (configuration not stated),-0.6,2.4,50.0*[inhibitor],65.0,1.0,114.0,12.0,110.0
Cc1cccc(-n2c(SCC(=O)N3CC(=O)Nc4ccccc43)nc3ccccc3c2=O)c1,1.5,1.0,121.0,110.0,0.0,.,.,.
Cc1ccccc1NC(=O)CN1C(=O)S/C(=C\c2cccn2-c2cccc(C(=O)O)c2)C1=O,-0.1,0.1,122.0*,119.0,9.0,105.0,4.0,107.0
